Assay [1] deals with Adenosylhomocysteinase (Homo sapiens, UniProt P23526). Kind of assay: Inhibition of recombinant human S-adenosyl-L-homocysteine hydrolase assessed as hydrolysis of AdoHcy after 8 mins by HPLC analysis. Summed up:
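Human recombinant enzyme (50 ng) added after test compound to 10 μM AdoHcy plus adenosine deaminase (4 units) in 50 mM phosphate buffer pH 7.2 with 1 mM EDTA. Incubated at 37 °C for 8 min, then stopped with 1 mol/L perchloric acid and centrifuged at 4 °C. Read-out is AdoHcy hydrolysis activity. IC50 given as mean ± standard error of triplicate determinations.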

The target in assay [2] is T1, Adenosylhomocysteinase (Rattus norvegicus, UniProt P10760).
T1 sequence (P10760 whole entry): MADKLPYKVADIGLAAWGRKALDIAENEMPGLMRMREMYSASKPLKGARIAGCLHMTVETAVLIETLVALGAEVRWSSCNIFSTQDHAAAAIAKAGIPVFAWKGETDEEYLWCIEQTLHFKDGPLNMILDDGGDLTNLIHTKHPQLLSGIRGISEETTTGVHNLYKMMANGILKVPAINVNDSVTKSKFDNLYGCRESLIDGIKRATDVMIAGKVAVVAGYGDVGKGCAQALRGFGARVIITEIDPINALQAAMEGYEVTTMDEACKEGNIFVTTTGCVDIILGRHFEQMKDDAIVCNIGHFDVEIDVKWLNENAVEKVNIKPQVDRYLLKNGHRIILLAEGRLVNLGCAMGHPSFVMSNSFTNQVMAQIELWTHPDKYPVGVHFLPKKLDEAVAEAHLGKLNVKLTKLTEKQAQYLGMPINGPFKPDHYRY
Kind of assay: Reversible inhibition of rat liver S-adenosyl-L-homocysteine hydrolase. It counts as tissue-based.

Active and inactive are the calls of the source. No cut-off for these calls is given here.

One may read the IC50 as the concentration that inhibits the measured activity by half. Turning to `CN(C(=O)CN(CC(=O)NCC1CCCCN1C(=O)OC(C)(C)C)c1cc(Cl)ccc1Oc1ccc(Cl)cc1)C1Cc2ccccc2C1` (stereo unspecified), the IC50 on Adenosylhomocysteinase [1] stood at 150 nM. Consider `CN(C(=O)CN(CC(=O)NC[C@@H]1CCCN1C(=O)OC(C)(C)C)c1cc(Cl)ccc1Oc1ccc(Cl)cc1)C1Cc2ccccc2C1`, for which, at Adenosylhomocysteinase [1], the IC50 is 110 nM. Same read-out and setting: the result for `CN(C(=O)CN(CC(=O)NCCN1CCCC1)c1cc(Cl)ccc1Oc1ccc(Cl)cc1)C1CCNCC1` reads over 100000 nM.

`CN(C(=O)CN(CC(=O)NC1CCNC1)c1cc(Cl)ccc1Oc1ccc(Cl)cc1)C1Cc2ccccc2C1` (stereo unspecified): the inhibition entry at Adenosylhomocysteinase [1] is “Active”. Turning to `CCNCCNC(=O)CN(CC(=O)N(C)N1Cc2ccccc2C1)c1cc(Cl)ccc1Oc1ccc(Cl)cc1`, the IC50 on Adenosylhomocysteinase [1] worked out at 8.5 nM.

As for `CN(CCNC(=O)CN(CC(=O)N(C)C1Cc2ccccc2C1)c1cc(Cl)ccc1Oc1ccc(Cl)cc1)C(=O)OC(C)(C)C`, the IC50 on Adenosylhomocysteinase [1] is 70 nM. As to `O=C(CN(CC(=O)N1CCCc2ccccc21)c1cc(Cl)ccc1Oc1ccc(Cl)cc1)NCCN1CCCC1`, the IC50 on Adenosylhomocysteinase [1] amounted to 2300 nM. For `CN(C(=O)CN(CC(=O)NC1CCCNC1)c1cc(Cl)ccc1Oc1ccc(Cl)cc1)C1Cc2ccccc2C1` (stereo unspecified), the inhibition result at Adenosylhomocysteinase [1] was “Active”. Consider `CN(C(=O)CN(CC(=O)NC[C@H]1CCCN1C(=O)OC(C)(C)C)c1cc(Cl)ccc1Oc1ccc(Cl)cc1)C1Cc2ccccc2C1`, for which the IC50 on Adenosylhomocysteinase [1] was 600 nM.

In general, Ki refers to a dissociation constant, usually derived from enzyme kinetics or from competition with a known ligand. Low readings indicate higher affinity, high ones lower affinity. As for `Nc1ncnc2c1ncn2CC(O)CO` (stereo unspecified), the Ki on Adenosylhomocysteinase [2] turned out to be 1000 nM.

Turning to `CN(CCN1CCCC1)C(=O)CN(CC(=O)N(C)C1Cc2ccccc2C1)c1cc(Cl)ccc1Oc1ccc(Cl)cc1`, on Adenosylhomocysteinase [1], the IC50 was over 100000 nM.

Consider `CN(C(=O)CN(CC(=O)NC1CCCN(C(=O)OC(C)(C)C)C1)c1cc(Cl)ccc1Oc1ccc(Cl)cc1)C1Cc2ccccc2C1` (stereo unspecified), for which the IC50 at Adenosylhomocysteinase [1] came to 1200 nM. As to `CN(C(=O)CN(CC(=O)NC1CCN(C(=O)OC(C)(C)C)C1)c1cc(Cl)ccc1Oc1ccc(Cl)cc1)C1Cc2ccccc2C1` (stereo unspecified), the IC50 at Adenosylhomocysteinase [1] worked out at 1500 nM. `CCN(CCNC(=O)CN(CC(=O)N(C)C1Cc2ccccc2C1)c1cc(Cl)ccc1Oc1ccc(Cl)cc1)C(=O)OC(C)(C)C`: on Adenosylhomocysteinase [1], the IC50 was found to be 60 nM. Take `CC(C)N(CCNC(=O)CN(CC(=O)N(C)C1Cc2ccccc2C1)c1cc(Cl)ccc1Oc1ccc(Cl)cc1)C(=O)OC(C)(C)C`: the half-maximal inhibitory concentration (IC50) on Adenosylhomocysteinase [1] amounted to 49 nM. Still for that read-out and setting: then `CCN(C(=O)CN(CC(=O)NCCN1CCCC1)c1cc(Cl)ccc1Oc1ccc(Cl)cc1)C1Cc2ccccc2C1`, with 640 nM.

(Values after ChEMBL document CHEMBL3596133, “Discovery and structural analyses of S-adenosyl-L-homocysteine hydrolase inhibitors based on non-adenosine analogs” (Bioorg Med Chem, 2015).)
